Test results taken from ChEMBL document CHEMBL1125633, “1H-imidazo[4,5-c]quinolin-4-amines: novel non-xanthine adenosine antagonists” (J Med Chem, 1991).

What was measured:
Adenosine receptor A1 [1] = molecular target: T1, Adenosine receptor A1 (Rattus norvegicus, UniProt P25099); test: Displacement of [3H]CPX from adenosine A1 receptor of rat brain cortical membrane
T1 sequence (P25099 whole entry): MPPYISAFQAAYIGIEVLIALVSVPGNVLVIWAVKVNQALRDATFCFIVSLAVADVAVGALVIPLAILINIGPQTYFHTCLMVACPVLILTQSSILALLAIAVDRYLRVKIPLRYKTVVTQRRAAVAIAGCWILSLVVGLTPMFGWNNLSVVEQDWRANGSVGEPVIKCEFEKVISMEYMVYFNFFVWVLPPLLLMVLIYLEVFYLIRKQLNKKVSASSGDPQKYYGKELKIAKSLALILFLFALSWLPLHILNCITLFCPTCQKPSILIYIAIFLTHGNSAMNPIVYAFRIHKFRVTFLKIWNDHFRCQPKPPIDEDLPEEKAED

Adenosine receptor A1 [2] = molecular target: T2, Adenosine receptor A1 (Bos taurus, UniProt P28190); test: Displacement of [3H]CPX from adenosine A1 receptor of calf brain cortical membrane
T2 sequence (P28190 whole entry): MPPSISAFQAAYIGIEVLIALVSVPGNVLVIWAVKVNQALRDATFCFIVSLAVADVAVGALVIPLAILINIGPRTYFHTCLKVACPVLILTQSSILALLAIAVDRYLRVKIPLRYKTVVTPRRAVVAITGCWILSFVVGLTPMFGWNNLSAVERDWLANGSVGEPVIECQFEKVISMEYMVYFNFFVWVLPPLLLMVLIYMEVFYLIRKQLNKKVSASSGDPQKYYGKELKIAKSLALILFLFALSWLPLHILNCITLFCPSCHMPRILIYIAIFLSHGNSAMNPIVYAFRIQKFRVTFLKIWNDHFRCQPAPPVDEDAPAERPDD
Summary of the method: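 Calf brain cortical membranes, about 15 μg protein, incubated with 0.1 nM [3H]CPX in 50 mM Tris-HCl pH 7.4 for 1 h at 25 °C in duplicate. Nonspecific binding was defined with 10 μM R-PIA. DMSO was at most 1% final. Filter-bound radioactivity was counted. Means of three experiments.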

[3] = molecular target: Adenosine receptors; A1 & A2 (Rattus norvegicus) (UniProt P29276+P25099+P30543); test: Ratio of Ki for adenosine A2 and A1 receptors; assay type: protein assay
Adenosine A2 receptor [4] = molecular target: T3, Adenosine A2 receptor (Rattus norvegicus, UniProt P29276+P30543); test: (§1) Binding affinity for adenosine A2 receptor using [3H]NECA in rat striatal membrane; assay type: cell membranes, Striatum
Adenosine A2 receptor [5] = molecular target: T3, Adenosine A2 receptor; test: as §1; assay type: cell membranes, Striatum; remark: listed apart in the source
Summary of the method: (§2)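 Rat striatal membranes from male Wistar rats, treated with 2 IU/mL adenosine deaminase for 30 min at 37 °C. Binding used about 50 μg protein and 4 nM [3H]NECA in 50 mM Tris-HCl, 10 mM MgCl2, pH 7.7, with 50 nM CPA added to block A1 sites. Nonspecific binding was defined with 100 μM CPA. Incubation 1 h at 25 °C in duplicate, ended by filtration and scintillation counting.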

[6] = molecular target: Adenosine A2 receptor (Rattus norvegicus) (UniProt P29276+P30543); test: Inhibitory binding activity for adenosine A2 receptor using [3H]NECA in rat striatal membrane at 1 uM; assay type: cell membranes; conditions: Striatum; summary of the method: as §2

| Compound | Ki (Adenosine receptor A1 [1]) [nM] | Ki (Adenosine receptor A1 [2]) [nM] | Ratio [3] | Ki (Adenosine A2 receptor [4]) [nM] | Ki (Adenosine A2 receptor [5]) [nM] | inhibition [6] [%] |
| --- | --- | --- | --- | --- | --- | --- |
| Nc1[nH]c2ccccc2c2ncnc1-2 | 1600 | 1700 | 0.9 |  | 1400 |  |
| Nc1[nH]c2ccccc2c2nc(-c3ccccc3)nc1-2 | 34 | 17 |  | 290 |  |  |
| Nc1[nH]c2ccccc2c2nc(C3CCCC3)nc1-2 | 270 | 290 | 3 | 740 |  |  |
| C[C@@H](Cc1ccccc1)Nc1[nH]c2ccccc2c2ncnc1-2 | 1500 | 460 | 1.9 | 2800 |  |  |
| c1ccc(Nc2nc3ccccc3c3[nH]c(C4CCCC4)nc23)cc1 | 230 | 23 |  |  |  | 6 |
| c1ccc(Nc2[nH]c3ccccc3c3nc(-c4ccccc4)nc2-3)cc1 | 460 | 50 |  |  |  | 9 |

Further compounds by falling Ki (Adenosine receptor A1 [1]), results first:

| Ki (Adenosine receptor A1 [1]) [nM] | Ki (Adenosine receptor A1 [2]) [nM] | Ratio [3] | Ki (Adenosine A2 receptor [4]) [nM] | Ki (Adenosine A2 receptor [5]) [nM] | inhibition [6] [%] | Compound |
| --- | --- | --- | --- | --- | --- | --- |
| 2100 | 490 | 5 |  | 10500 |  | c1ccc(Nc2[nH]c3ccccc3c3ncnc2-3)cc1 |
| 310 | 74 | 2.6 | 810 |  |  | C[C@H](Cc1ccccc1)Nc1[nH]c2ccccc2c2ncnc1-2 |
| 43 | 10 | 6.7 | 290 |  |  | c1ccc2c3ncnc-3c(NC3CCCC3)[nH]c2c1 |
| 39 | 9.1 |  | 450 |  |  | c1ccc2c3nc(C4CCCC4)nc-3c(NC3CCCC3)[nH]c2c1 |
| 10 | 1.5 |  | 450 |  |  | c1ccc(-c2nc3c(NC4CCCC4)[nH]c4ccccc4c-3n2)cc1 |
